Laboratory results as given in ChEMBL document CHEMBL1123532, “Conformationally defined adrenergic agents. 3. Modifications to the carbocyclic ring of 5,6-dihydroxy-1-(2-imidazolinyl)tetralin: improved separation of alpha 1 and alpha 2 adrenergic activities” (J Med Chem, 1986).
Where “and” joins values, the source holds several entries; their conditions need not be identical. Identical values can stand only once. Calls of active or inactive are those of the source. The rule behind the calls is not given here.

Tests used:
[1] = Compound was evaluated for the percent of maximum response of the tissue to NE; type: functional
[2] = target: T1, Adrenergic receptor alpha-1 (Homo sapiens) (UniProt P35348+P25100+P35368); experiment: Compound was evaluated for alpha-1 adrenergic receptor activity in isolated rabbit aortic tissue, effective dose of norepinephrine (NE); conditions: Oryctolagus cuniculus; target entry is the homologue from another species
In short: (§1)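 Helical aortic strip in 10-mL bath of Krebs buffer, pH 7.4, under 2 g initial tension and equilibrated 1 h with four washes. Cumulative norepinephrine curve run from 1 × 10^-8 to 1 × 10^-3 M, each response allowed to plateau. After washout, tension reset to 2 g and a cumulative test-compound curve run in the same tissue. Isometric contraction recorded; molar ED50 taken for each.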

[3] = target: T1, Adrenergic receptor alpha-1 (Homo sapiens); experiment: Compound was evaluated for alpha-1 adrenergic receptor activity in isolated rabbit aortic tissue, effective dose (CPD); conditions: Oryctolagus cuniculus; target entry is the homologue from another species; in short: as §1
[4] = target: T2, Adrenergic receptor alpha-2 (Homo sapiens) (UniProt P08913+P18825+P18089); experiment: Compound was evaluated for alpha-2 adrenergic receptor activity in the phenoxybenzamine (PBZ) - pretreated dog saphenous vein, effective dose (CPD); type: tissue-based; conditions: Canis lupus familiaris, target entry is the homologue from another species
In short: (§2)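 Beagle lateral saphenous vein rings (3-4 mm, either sex) in bicarbonate buffer with cocaine, hydrocortisone and propranolol, gassed with 95% O2/5% CO2 at 37 °C, pH 7.45, under 2 g. After maximal NE (1 × 10^-4 M) contraction and 60 min wash, exposed to phenoxybenzamine 1 × 10^-7 M for 30 min, then washed 60 min. Control cumulative NE curve, washout, then test-compound curve in the same tissue. Molar ED50 from isometric contraction.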

[5] = target: T2, Adrenergic receptor alpha-2 (Homo sapiens); experiment: Compound was evaluated for alpha-2 adrenergic receptor activity in the phenoxybenzamine (PBZ) - pretreated dog saphenous vein, effective dose of norepinephrine (NE); type: tissue-based; conditions: Canis lupus familiaris, target entry is the homologue from another species; in short: as §2
[6] = target: T2, Adrenergic receptor alpha-2 (Homo sapiens); experiment: Compound was evaluated for alpha-2 adrenergic receptor activity in the phenoxybenzamine (PBZ) - pretreated dog saphenous vein, effective dose (CPD); inactive; type: tissue-based; conditions: Canis lupus familiaris, target entry is the homologue from another species
[7] = Compound was evaluated for the percent of maximum response of the tissue to NE; IA=Inactive; type: functional
[8] = target: T1, Adrenergic receptor alpha-1 (Homo sapiens); experiment: Compound was evaluated for alpha-1 adrenergic activity in isolated rabbit aortic tissue, effective dose of norepinephrine (NE); type: tissue-based; conditions: Oryctolagus cuniculus; Aorta; target entry is the homologue from another species
In short: (§3)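 Helical aortic strip in Krebs buffer (pH 7.4) at 2 g initial tension, equilibrated 1 h with four washes; isometric contraction recorded. Cumulative norepinephrine curve (1 × 10^-8 to 1 × 10^-3 M), each step to plateau; washes every 10-15 min for 60-90 min, tension reset to 2 g, then cumulative test-compound curve in the same tissue. Molar ED50 values; index (ED50 NE/ED50 CPD) computed per experiment.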

[9] = target: T1, Adrenergic receptor alpha-1 (Homo sapiens); experiment: Compound was evaluated for alpha-1 adrenergic receptor activity in isolated rabbit aortic tissue, effective dose (CPD); IA=Inactive; conditions: Oryctolagus cuniculus; target entry is the homologue from another species; in short: as §3
[10] = target: T2, Adrenergic receptor alpha-2 (Homo sapiens); experiment: Compound was evaluated for alpha-2 adrenergic receptor activity in the phenoxybenzamine (PBZ) - pretreated dog saphenous vein, effective dose (CPD); Inactive; type: tissue-based; conditions: Canis lupus familiaris, target entry is the homologue from another species; in short: as §2
[11] = target: T1, Adrenergic receptor alpha-1 (Homo sapiens); experiment: Compound was evaluated for alpha-1 adrenergic activity in isolated rabbit aortic tissue, effective dose (CPD); type: tissue-based; conditions: Oryctolagus cuniculus; Aorta; target entry is the homologue from another species; in short: as §1

ED50 [6] | ED50 [8] [nM] | ED50 [9] | Structure (SMILES) | Emax [1] | ED50 [2] [nM] | ED50 [3] [nM] | ED50 [4] | ED50 [5] [nM] | Emax [7] | ED50 [10] | ED50 [11] [nM]
– | – | – | Oc1ccc2c(c1O)OCC[C@@H]2C1=NCCN1 | 118 and 107 | 67 | 35 | 35 nM | 720 | – | – | –
inactive | – | – | CCC1(CC)CC[C@H](C2=NCCN2)c2ccc(O)c(O)c21 | 44 | 98 | 47000 | – | 603 | inactive | – | –
– | – | – | C[C@]1(C2=NCCN2)CCCc2c1ccc(O)c2O | 69 and 76 | 41 | 16600 | 6100 nM | 924 | – | – | –
– | 73 | inactive | Oc1ccc2c(c1O)CC[C@@H](c1ccccc1)[C@@H]2C1=NCCN1 | – | – | – | inactive | 519 | inactive | – | –
– | – | – | CC1(C)CC[C@H](C2=NCCN2)c2ccc(O)c(O)c21 | 100 | 125 | 284 | – | 1240 | inactive | inactive | –
– | – | – | Oc1ccc2c(c1O)SCC[C@@H]2C1=NCCN1 | 129 and 105 | 219 | 20 | 19 nM | 526 | – | – | –
– | – | – | Oc1ccc2c(c1O)CCCC2C1=NCCN1 (stereo unspecified) | 114 and 102 | 140 | 17 | 5 nM | 720 | – | – | –
– | – | – | C[C@@H]1CCc2c(ccc(O)c2O)[C@H]1C1=NCCN1 | – | 48 | – | 4500 nM | 560 | – | – | 4390
